# Measurements as given in ChEMBL document CHEMBL1158347, “Substituted quinazolines, part 3. Synthesis, in vitro antitumor activity and molecular modeling study of certain 2-thieno-4(3H)-quinazolinone analogs” (2009).
# What was measured:
# Assay type in all cases: functional
# HL-60(TB) = test: Growth inhibition of human HL-60(TB) cells after 48 hrs; conditions: HL-60, 48 h; for CC50: read-out: LC50 (the source's name)
# Method in brief: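 NCI 60-cell-line screen over a 5-log dose range. Compounds were dissolved in DMSO, final DMSO under 1%. Duplicate wells were seeded at 6×10^4 cells/ml, with PBS/DMSO vehicle controls at identical dilutions. Cells were incubated 48 h at 37 °C in humidified 5% CO2, diluted 10-fold in saline, and counted by Coulter counter with dilution correction. GI50 read-out.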
# K562 = test: Growth inhibition of human K562 cells after 48 hrs; conditions: K562, 48 h
# Method in brief: (§1)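 NCI in vitro disease-oriented human tumor cell line screen. Compounds passing a one-dose primary assay (MCF-7, NCI-H460, SF-268; pass = growth of any line reduced to 32% or less) were tested on the 60-line panel over a 5-log dose range. Compounds were dissolved in DMSO, with under 1% DMSO in final dilutions, and tested in duplicate at 6×10^4 cells/ml. Cells were incubated at 37 °C in 5% CO2 for 48 h, then diluted 10-fold in saline and counted with a Coulter counter, with counts corrected for dilution. Controls held PBS/DMSO at identical dilutions. GI50 was reported per line and as subpanel/full-panel mean-graph midpoint.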
# RPMI-8226 = test: Growth inhibition of human RPMI8226 cells after 48 hrs; conditions: RPMI-8226, 48 h; for CC50: read-out: LC50 (the source's name); method in brief: as §1
# SF-539 = test: Growth inhibition of human SF539 cells after 48 hrs; conditions: SF-539, 48 h; for CC50: read-out: LC50 (the source's name); method in brief: as §1
# SK-MEL-2 = test: Growth inhibition of human SK-MEL-2 cells after 48 hrs; conditions: SK-MEL-2, 48 h; method in brief: as §1
# UACC-257 = test: Growth inhibition of human UACC257 cells after 48 hrs; conditions: UACC-257, 48 h; method in brief: as §1
# MCF7 = test: Growth inhibition of human MCF7 cells after 48 hrs; conditions: MCF7, 48 h; for CC50: read-out: LC50 (the source's name); method in brief: as §1
# T47D = test: Growth inhibition of human T47D cells after 48 hrs; method in brief: as §1
# [1] = Growth inhibition of human leukemia cells after 48 hrs; conditions: Leukemia cell; method in brief: as §1
# NSCLC = test: Growth inhibition of human NSCLC cells after 48 hrs; method in brief: as §1
# [2] = Growth inhibition of human Colon cancer cells after 48 hrs; conditions: Cancer cell lines; method in brief: as §1
# [3] = Growth inhibition of human CNS cancer cells after 48 hrs; conditions: Cancer cell lines; for CC50: read-out: LC50 (the source's name); method in brief: as §1
# [4] = Growth inhibition of human melanoma cells after 48 hrs; conditions: Melanoma cell; method in brief: as §1
# [5] = Growth inhibition of human ovarian cancer cells after 48 hrs; conditions: Cancer cell lines; method in brief: as §1
# [6] = Growth inhibition of human renal cancer cells after 48 hrs; conditions: Cancer cell lines; for CC50: read-out: LC50 (the source's name); method in brief: as §1
# [7] = Growth inhibition of human prostate cancer cells after 48 hrs; conditions: Cancer cell lines; for CC50: read-out: LC50 (the source's name); method in brief: as §1
# [8] = Growth inhibition of human breast cancer cells after 48 hrs; conditions: Cancer cell lines; method in brief: as §1
# CCRF-CEM = test: Growth inhibition of human CCRF-CEM cells after 48 hrs; method in brief: as §1
# [9] = read-out: LC50 (the source's name)
compound,measurement,setting,value
O=C(Nc1ccc(I)cc1C(=O)Nc1ccc(O)cc1)c1cccs1,GI50,HL-60(TB),8 µM
same,TGI,HL-60(TB),37 µM
same,CC50,HL-60(TB),> 100 µM
same,GI50,K562,24 µM
same,LC50 (concentration killing 50% of cells),K562,> 100 µM
same,TGI,K562,> 100 µM
same,GI50,RPMI-8226,3 µM
same,TGI,RPMI-8226,18 µM
same,CC50,RPMI-8226,57 µM
same,GI50,SF-539,< 0.01 µM
same,TGI,SF-539,15 µM
same,CC50,SF-539,62 µM
same,GI50,SK-MEL-2,16 µM
same,LC50,SK-MEL-2,57 µM
same,TGI,SK-MEL-2,30 µM
same,GI50,UACC-257,< 0.01 µM
same,LC50,UACC-257,> 100 µM
same,TGI,UACC-257,22 µM
same,GI50,MCF7,12 µM
same,TGI,MCF7,33 µM
same,CC50,MCF7,94 µM
same,GI50,T47D,2 µM
same,LC50,T47D,50 µM
same,TGI,T47D,11 µM
same,GI50,[1],11.5 µM
same,TGI,[1],60.6 µM
same,CC50,[1]; [9],91 µM
same,GI50,NSCLC,13.5 µM
same,LC50 (concentration killing 50% of cells),NSCLC,74.6 µM
same,TGI,NSCLC,33.1 µM
same,GI50,[2],15.2 µM
same,LC50,[2],74.6 µM
same,TGI,[2],34.5 µM
same,GI50,[3],12.2 µM
same,TGI,[3],32.4 µM
same,CC50,[3],77.6 µM
same,GI50,[4],11.1 µM
same,LC50 (lethal concentration 50%),[4],63.8 µM
same,TGI,[4],26.9 µM
same,GI50,[5],13.3 µM
same,LC50,[5],72.5 µM
same,TGI,[5],35.4 µM
same,GI50,[6],13.2 µM
same,TGI,[6],29.3 µM
same,CC50,[6],64.1 µM
same,GI50,[7],8.7 µM
same,TGI,[7],21.1 µM
same,CC50,[7],45.8 µM
same,GI50,[8],11.9 µM
same,LC50,[8],79.4 µM
same,TGI,[8],36.8 µM
NS(=O)(=O)c1ccc(CNc2nc(-c3cccs3)nc3ccc(I)cc23)cc1,GI50,CCRF-CEM,22 µM
same,TGI,CCRF-CEM,60 µM
same,CC50,CCRF-CEM; [9],> 100 µM
same,GI50,HL-60(TB),30 µM
same,TGI,HL-60(TB),> 100 µM
same,CC50,HL-60(TB),> 100 µM
same,GI50,K562,37 µM
same,LC50 (concentration killing 50% of cells),K562,> 100 µM
same,TGI,K562,> 100 µM
same,GI50,RPMI-8226,19 µM
same,TGI,RPMI-8226,50 µM
same,CC50,RPMI-8226,> 100 µM
same,GI50,SF-539,11 µM
same,TGI,SF-539,31 µM
same,CC50,SF-539,85 µM
same,GI50,SK-MEL-2,18 µM
same,LC50,SK-MEL-2,61 µM
same,TGI,SK-MEL-2,33 µM
same,GI50,UACC-257,14 µM
same,LC50,UACC-257,54 µM
same,TGI,UACC-257,28 µM
same,GI50,MCF7,0.6 µM
same,TGI,MCF7,16 µM
same,CC50,MCF7,> 100 µM
same,GI50,T47D,0.2 µM
same,LC50,T47D,82 µM
same,TGI,T47D,18 µM
same,GI50,[1],23.9 µM
same,TGI,[1],72.3 µM
same,GI50,NSCLC,14.7 µM
same,LC50 (concentration killing 50% of cells),NSCLC,82.2 µM
same,TGI,NSCLC,37 µM
same,GI50,[2],16.7 µM
same,LC50,[2],66.4 µM
same,TGI,[2],37.3 µM
same,GI50,[3],18.2 µM
same,TGI,[3],42.4 µM
same,CC50,[3],89 µM
same,GI50,[4],16 µM
same,LC50 (lethal concentration 50%),[4],58.3 µM
same,TGI,[4],30.5 µM
same,GI50,[5],15.7 µM
same,LC50,[5],89.1 µM
same,TGI,[5],42.6 µM
same,GI50,[6],13.6 µM
same,TGI,[6],36.1 µM
same,CC50,[6],88.1 µM
same,GI50,[7],17.1 µM
same,TGI,[7],41.8 µM
same,CC50,[7],80.8 µM
same,GI50,[8],12.3 µM
same,LC50,[8],80.8 µM
same,TGI,[8],32.1 µM
